In data set [1] the target is T1, Androgen receptor (Homo sapiens, UniProt P10275).
T1 sequence (P10275 whole entry): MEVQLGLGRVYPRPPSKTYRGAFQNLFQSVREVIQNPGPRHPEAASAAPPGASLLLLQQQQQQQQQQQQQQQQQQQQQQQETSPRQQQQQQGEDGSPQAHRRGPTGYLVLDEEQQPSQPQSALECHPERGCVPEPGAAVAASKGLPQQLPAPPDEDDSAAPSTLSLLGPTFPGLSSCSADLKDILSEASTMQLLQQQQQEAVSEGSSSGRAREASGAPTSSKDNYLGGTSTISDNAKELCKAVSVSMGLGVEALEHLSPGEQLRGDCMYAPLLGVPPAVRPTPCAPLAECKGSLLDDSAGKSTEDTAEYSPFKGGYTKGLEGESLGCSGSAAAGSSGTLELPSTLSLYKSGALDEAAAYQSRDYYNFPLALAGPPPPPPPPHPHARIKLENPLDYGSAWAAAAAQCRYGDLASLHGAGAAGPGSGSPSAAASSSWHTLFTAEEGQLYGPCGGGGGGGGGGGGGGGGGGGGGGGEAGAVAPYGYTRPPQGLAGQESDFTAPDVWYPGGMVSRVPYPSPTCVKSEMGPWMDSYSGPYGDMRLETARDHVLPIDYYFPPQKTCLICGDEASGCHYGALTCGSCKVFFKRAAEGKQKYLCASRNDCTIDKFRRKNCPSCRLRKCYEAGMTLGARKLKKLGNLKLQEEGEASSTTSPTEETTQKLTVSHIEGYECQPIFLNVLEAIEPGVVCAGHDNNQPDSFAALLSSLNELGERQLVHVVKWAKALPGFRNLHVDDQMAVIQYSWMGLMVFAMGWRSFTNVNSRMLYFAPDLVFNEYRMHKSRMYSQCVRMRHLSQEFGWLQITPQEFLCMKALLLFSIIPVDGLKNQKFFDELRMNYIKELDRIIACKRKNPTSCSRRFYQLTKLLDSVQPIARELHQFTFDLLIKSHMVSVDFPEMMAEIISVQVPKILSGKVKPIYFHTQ
As to the kind of experiment: Agonist activity at human androgen receptor expressed in COS7 cells assessed as luciferase activity after 24 hrs by reporter gene assay. The format is functional, cell-based, COS-7. (In general: Reporter assays use an easily measured gene product as a stand-in for the process of interest.)

Data set [2] has as its target T2, Androgen receptor (Homo sapiens, UniProt P10275, W742C). In words: Agonist activity at human androgen receptor W741C mutant expressed in COS7 cells assessed as luciferase activity after 24 hrs by reporter gene assay. The format is functional, cell-based, COS-7.
Data set [3] has as its target T3, Androgen receptor (Homo sapiens, UniProt P10275, T878A). In words: Agonist activity at human androgen receptor T877A mutant expressed in COS7 cells assessed as luciferase activity after 24 hrs by reporter gene assay. The format is functional, cell-based, COS-7.
For data set [4], the target named is T1, Androgen receptor. As to the kind of experiment: Displacement of [17-alpha-methyl-3H]-mibolerone from human androgen receptor expressed in HEK293 derived FreeStyle293F cells after 3 hrs. The format is cell-based.
Data set [5] in a line: Solubility in aqueous buffer solution at pH 6.8. Format: physicochemical. The procedure, abridged: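 DMSO stock added to aqueous buffer at pH 6.8 and incubated. Precipitate removed by filtration; filtrate concentration measured by HPLC.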
Data set [6] addresses T3, Androgen receptor. As to the kind of experiment: Displacement of [17-alpha-methyl-3H]-mibolerone from human androgen receptor T877A mutant expressed in HEK293 derived FreeStyle293F cells after 3 hrs. The format is cell-based.
The target in data set [7] is T2, Androgen receptor. As to the kind of experiment: Antagonist activity at human androgen receptor W741C mutant expressed in COS7 cells assessed as inhibition of DHT-induced luciferase activity after 24 hrs by reporter gene assay. The format is functional, cell-based, COS-7.
Data set [8] addresses T3, Androgen receptor. As to the kind of experiment: Antagonist activity at human androgen receptor T877A mutant expressed in COS7 cells assessed as inhibition of DHT-induced luciferase activity after 24 hrs by reporter gene assay. The format is functional, cell-based, COS-7.
The target in data set [9] is T1, Androgen receptor. As to the kind of experiment: Antagonist activity at human androgen receptor expressed in COS7 cells assessed as inhibition of DHT-induced luciferase activity after 24 hrs by reporter gene assay. The format is functional, cell-based, COS-7.

pEC50, pIC50: −log10 of the molar value. Converted amounts (≈) assume the structure as drawn. Some results are limits rather than exact numbers.

EC50, IC50 and solubility data for 20 compounds are collected here from ChEMBL document CHEMBL1932924, “Design, synthesis, and biological evaluation of 4-phenylpyrrole derivatives as novel androgen receptor antagonists” (Bioorg Med Chem, 2012).

As a reminder, the pEC50 is −log10 of the EC50, conventionally taken in molar units. The pIC50 is the IC50 on a negative log10 scale, so that one unit is a factor of ten. In general, solubility refers to how much of the substance goes into solution per volume.

T3 sequence (P10275 whole entry T878A): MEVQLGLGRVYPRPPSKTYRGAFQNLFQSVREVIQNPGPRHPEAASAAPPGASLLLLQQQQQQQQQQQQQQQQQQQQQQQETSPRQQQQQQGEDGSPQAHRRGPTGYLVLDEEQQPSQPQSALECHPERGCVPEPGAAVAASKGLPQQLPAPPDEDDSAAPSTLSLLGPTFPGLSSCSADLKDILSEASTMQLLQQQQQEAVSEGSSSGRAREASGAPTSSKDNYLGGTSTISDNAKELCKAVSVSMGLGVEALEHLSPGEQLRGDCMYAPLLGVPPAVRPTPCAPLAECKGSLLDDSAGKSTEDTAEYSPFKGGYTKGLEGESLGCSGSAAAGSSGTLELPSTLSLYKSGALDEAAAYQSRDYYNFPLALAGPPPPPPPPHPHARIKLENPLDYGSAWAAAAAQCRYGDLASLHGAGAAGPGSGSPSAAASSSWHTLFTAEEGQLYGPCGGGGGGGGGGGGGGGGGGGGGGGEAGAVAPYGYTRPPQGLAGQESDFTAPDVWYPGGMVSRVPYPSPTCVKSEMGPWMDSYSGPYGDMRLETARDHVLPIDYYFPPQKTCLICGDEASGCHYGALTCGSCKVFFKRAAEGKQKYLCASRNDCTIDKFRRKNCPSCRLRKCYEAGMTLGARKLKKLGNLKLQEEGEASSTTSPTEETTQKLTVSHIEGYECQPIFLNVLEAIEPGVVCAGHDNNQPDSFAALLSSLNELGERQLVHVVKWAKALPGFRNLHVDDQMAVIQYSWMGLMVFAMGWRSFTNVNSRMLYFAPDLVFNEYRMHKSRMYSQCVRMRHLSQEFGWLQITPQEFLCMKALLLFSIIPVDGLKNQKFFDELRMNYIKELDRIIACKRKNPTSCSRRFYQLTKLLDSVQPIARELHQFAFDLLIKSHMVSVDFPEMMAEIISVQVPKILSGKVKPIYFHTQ
T2 sequence (P10275 whole entry W742C): as the sequence (P10275 whole entry T878A) above, with W742C, A878T counted along it

With `Cc1c(C#N)c(-c2ccc(C#N)cc2)c(C)n1Cc1cncc(CO)c1`, the pEC50 in [1], in data set [2] and in data set [3] was under 5.00 throughout. Moreover, the negative logarithm of the IC50 (pIC50) in data set [4] is 7.85; in data set [6] it was 6.82; in data set [7], 6.22; in data set [8], 6.36; in data set [9], 7.00. Also, the solubility in data set [5] worked out at 3.5 µg/mL (≈ 10.2 µM).

Consider `COC(=O)c1c(-c2ccccc2)c(C)n(Cc2ccccc2)c1C`, for which the pEC50 in data set [1], in data set [2] and in data set [3] was under 5.00 in each case. The pIC50 in data set [4] is 6.89; in [6] it was 7.19; in [7], 5.43; in data set [8], 5.89; in [9], 5.59.

On to `Cc1c(C#N)c(-c2ccc(C#N)cc2)cn1Cc1cnc(Cl)c(CO)c1`, for which the pEC50 in data set [1], in data set [2] and in data set [3] was under 5.00 each time. Besides, the pIC50 in [4] is 7.11; in data set [6] it was 6.80; in [7] it was 6.12; in data set [8], 6.04; in [9] it was 6.77.

As to `CC(=O)c1c(-c2ccc([N+](=O)[O-])cc2)c(C)n(Cc2ccccc2)c1C`, the pEC50 in data set [1], in data set [2] and in [3] was under 5.00 in each case. Moreover, the negative logarithm of the IC50 (pIC50) in [4] is 6.41; in data set [6], 6.89; in data set [7], 5.19; in data set [8] it was 6.05; in data set [9] it was 5.34.

As to `Cc1c(C(=O)O)c(-c2ccc([N+](=O)[O-])cc2)c(C)n1Cc1ccccc1`, the pEC50 in data set [1], in data set [2] and in data set [3] was under 5.00 each time. Besides, the negative logarithm of the IC50 (pIC50) in data set [4] is 6.21; in [6] it was 6.72; in [7] it was under 5.00; in [8] it was 5.19; in data set [9] it was 5.06.

With `COC(=O)c1c(-c2ccc(C#N)c(C(F)(F)F)c2)c(C)n(Cc2ccccc2)c1C`, the results for the pEC50 in [1], in data set [2] and in data set [3] were under 5.00, under 5.00 and 5.27, respectively. Also, the negative-log IC50 (pIC50) in [4] was 8.41; in [6] it was 8.33; in data set [7], 5.48; in [8], 6.16; in [9], 6.49.

As for `CCOC(=O)c1c(-c2ccc([N+](=O)[O-])cc2)c(C)n(-c2ccccc2)c1C`, the pEC50 in data set [1], in [2] and in data set [3] was under 5.00 each time. The pIC50 in data set [4] was 6.26; in data set [6] it was 6.66; in data set [7] it was under 5.00; in data set [8], 5.68; in [9] it was 5.37.

On to `COC(=O)c1c(-c2ccc(C#N)cc2)c(C)n(Cc2ccccc2)c1C`, for which the negative logarithm of the EC50 (pEC50) in [1], in [2] and in data set [3] was under 5.00 in each case. For the same compound, the pIC50 was 7.57 in [4]; 7.64 in data set [6]; 6.15 in [7]; 6.92 in [8]; 6.57 in [9].

In the case of `CCOC(=O)c1c(-c2ccc([N+](=O)[O-])cc2)c(C)n(S(=O)(=O)c2ccccc2)c1C`, the negative logarithm of the EC50 (pEC50) in data set [1], in data set [2] and in data set [3] was under 5.00 each time. Moreover, the pIC50 was 6.89 in [4]; 7.21 in data set [6]; under 5.00 in data set [7]; 5.33 in data set [8]; 5.33 in data set [9].

`CCOC(=O)c1c(-c2ccc([N+](=O)[O-])cc2)c(C)n(CC2CCCCC2)c1C`: the pEC50 in data set [1], in data set [2] and in [3] was under 5.00 in each case. Further, the negative-log IC50 (pIC50) in data set [4] is 6.51; in data set [6] it was 6.46; in data set [7] it was 5.14; in data set [8], 5.43; in [9], 5.42.

As to `CCOC(=O)c1c(C)[nH]c(C)c1-c1ccc([N+](=O)[O-])cc1`, the pEC50 in data set [1], in data set [2] and in data set [3] was under 5.00 each time. Moreover, the negative logarithm of the IC50 (pIC50) is 7.66 in data set [4]; 7.47 in data set [6]; 5.38 in data set [7]; 6.47 in data set [8]; 6.62 in [9].

`CCOC(=O)c1c(-c2ccc([N+](=O)[O-])cc2)c(C)n(C)c1C`: the pEC50 in data set [1], in data set [2] and in data set [3] was under 5.00 each time. For the same compound, the negative-log IC50 (pIC50) in data set [4] was 7.33; in data set [6], 7.52; in data set [7], 5.21; in [8], 6.68; in data set [9], 6.30.

In the case of `CCOC(=O)c1c(-c2ccc([N+](=O)[O-])cc2)c(C)n(C(=O)c2ccccc2)c1C`, the pEC50 in data set [1], in data set [2] and in data set [3] was under 5.00 each time. Also, the pIC50 was 6.82 in data set [4]; 7.07 in data set [6]; 5.11 in data set [7]; 5.82 in [8]; 5.62 in [9].

`CCOC(=O)c1c(-c2ccc([N+](=O)[O-])cc2)c(C)n(Cc2ccccc2)c1C`: the pEC50 in [1], in data set [2] and in [3] was under 5.00 throughout. Besides, the pIC50 in data set [4] is 8.26; in data set [6], 8.28; in [7] it was 5.49; in data set [8] it was 6.80; in data set [9], 6.47.

On to `Cc1c(C#N)c(-c2ccc(C#N)cc2)c(C)n1Cc1ccccc1`, for which the pEC50 in [1], in data set [2] and in data set [3] was under 5.00 each time. The negative-log IC50 (pIC50) was 8.85 in [4]; 8.52 in [6]; 6.42 in data set [7]; 7.39 in data set [8]; 7.40 in data set [9]. The compound also returned a solubility in data set [5] of 0.35 µg/mL (≈ 1.12 µM).

Regarding `Cc1c(CO)c(-c2ccc([N+](=O)[O-])cc2)c(C)n1Cc1ccccc1`, the negative-log EC50 (pEC50) in data set [1], in data set [2] and in [3] was under 5.00 throughout. Besides, the negative logarithm of the IC50 (pIC50) in data set [4] was 6.52; in data set [6], 7.04; in [7], under 5.00; in data set [8], 6.18; in [9] it was 5.42.

Turning to `COC(=O)c1c(-c2ccc([N+](=O)[O-])cc2)c(C)n(Cc2ccccc2)c1C`, the negative-log EC50 (pEC50) in [1], in data set [2] and in [3] was under 5.00 throughout. Besides, the pIC50 in [4] is 8.30; in data set [6], 8.42; in data set [7], 6.13; in [8] it was 6.82; in data set [9] it was 6.52.

For the compound `Cc1cc(-c2ccc([N+](=O)[O-])cc2)c(C)n1Cc1ccccc1`, the pEC50 in data set [1], in data set [2] and in data set [3] was under 5.00 in each case. The negative logarithm of the IC50 (pIC50) in data set [4] was 8.17; in data set [6], 8.66; in data set [7], 5.51; in [8], 6.68; in data set [9], 6.31.

Turning to `CCOC(=O)c1c(-c2ccc([N+](=O)[O-])cc2)c(C)n(CCc2ccccc2)c1C`, the pEC50 in data set [1], in data set [2] and in data set [3] was under 5.00 in each case. In addition, the negative-log IC50 (pIC50) in data set [4] was 6.82; in data set [6] it was 7.28; in [7] it was under 5.00; in [8], 6.01; in data set [9], 5.39.

In the case of `Cc1c(-c2ccc(C#N)cc2)c(C#N)cn1Cc1cnc(Cl)c(CO)c1`, the pEC50 in data set [1], in data set [2] and in data set [3] was under 5.00 throughout. Moreover, the negative logarithm of the IC50 (pIC50) in data set [4] is 6.31; in data set [6] it was 5.96; in [7] it was 5.85; in [8], 6.09; in data set [9], 6.49.
